In ChEMBL document CHEMBL5058577, “EUbOPEN Chemogenomics Library 2 (Multiplex)” (2022):

Test system: HEK-293T
Assay: Multiplex assay against HEK293T
Assay type: toxicity, cell-based
Details: human
Outline: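 Hoechst33342, BioTracker Green Microtubule Cytoskeleton Dye, MitoTracker Red and Annexin V Alexa Fluor 680 were added to live cells at seeding, and imaging on a CQ1 microscope at 37°C and 5% CO2 followed compound addition. Gating by CellPathfinder machine learning separated cells into Hoechst high-intensity objects or normal cells, then normal cells into healthy, pyknosed or fragmented nuclei, then pyknosed cells into mitotic or apoptotic. Per cents of healthy-nucleus cells are reported for the tubulin, mitochondrial-mass and membrane-permeability phenotypes.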

[1] = 12 h, 1 µM, compound concentration 1 uM, replicate 1
[2] = 12 h, 1 µM, compound concentration 1 uM, replicate 2
[3] = 12 h, 10 µM, compound concentration 10 uM, replicate 1
[4] = 12 h, 10 µM, compound concentration 10 uM, replicate 2
[5] = 24 h, 1 µM, compound concentration 1 uM, replicate 1
[6] = 24 h, 1 µM, compound concentration 1 uM, replicate 2
[7] = 24 h, 10 µM, compound concentration 10 uM, replicate 1
[8] = 24 h, 10 µM, compound concentration 10 uM, replicate 2
[9] = 48 h, 1 µM, compound concentration 1 uM, replicate 1
[10] = 48 h, 1 µM, compound concentration 1 uM, replicate 2
[11] = 48 h, 10 µM, compound concentration 10 uM, replicate 1
[12] = 48 h, 10 µM, compound concentration 10 uM, replicate 2

CN[C@@H](C)C(=O)N[C@H](C(=O)N1CCC[C@H]1C(=O)Nc1snnc1-c1ccccc1)C1CCCCC1 [GDC-0152]
Population Apoptotic (%) [1]: 31%
Population Fragmented Nuclei (%) [1]: 5%
Population Healthy Nuclei (%) [1]: 78%
Population Hoechst High Intensity Objects (%) [1]: 5%
Population Membrane Permeable-Phenotype (%) [1]: 0%
Population Mitochondria Different-Phenotype (%) [1]: 41%
Population Mitotic Cells (%) [1]: 68%
Population Normal (%) [1]: 94%
Population Pyknosed Nuclei (%) [1]: 15%
Population Tubulin-Different-Phenotype (%) [1]: 35%
Total Cell Count [1]: 444
Population Apoptotic (%) [2]: 60%
Population Healthy Nuclei (%) [2]: 79%
Population Hoechst High Intensity Objects (%) [2]: 7%
Population Mitochondria Different-Phenotype (%) [2]: 62%
Population Mitotic Cells (%) [2]: 39%
Population Normal (%) [2]: 92%
Population Pyknosed Nuclei (%) [2]: 14%
Population Tubulin-Different-Phenotype (%) [2]: 26%
Total Cell Count [2]: 314
Population Apoptotic (%) [3]: 50%
Population Fragmented Nuclei (%) [3]: 6%
Population Healthy Nuclei (%) [3]: 73%
Population Hoechst High Intensity Objects (%) [3]: 13%
Population Membrane Permeable-Phenotype (%) [3]: 0%
Population Mitochondria Different-Phenotype (%) [3]: 78%
Population Mitotic Cells (%) [3]: 49%
Population Normal (%) [3]: 86%
Population Pyknosed Nuclei (%) [3]: 20%
Population Tubulin-Different-Phenotype (%) [3]: 78%
Total Cell Count [3]: 362
Population Apoptotic (%) [4]: 72%
Population Fragmented Nuclei (%) [4]: 7%
Population Hoechst High Intensity Objects (%) [4]: 20%
Population Mitochondria Different-Phenotype (%) [4]: 89%
Population Mitotic Cells (%) [4]: 28%
Population Normal (%) [4]: 80%
Population Pyknosed Nuclei (%) [4]: 18%
Population Tubulin-Different-Phenotype (%) [4]: 72%
Total Cell Count [4]: 330
Population Apoptotic (%) [5]: 30%
Population Fragmented Nuclei (%) [5]: 8%
Population Healthy Nuclei (%) [5]: 80%
Population Hoechst High Intensity Objects (%) [5]: 4%
Population Membrane Permeable-Phenotype (%) [5]: 1%
Population Mitochondria Different-Phenotype (%) [5]: 28%
Population Mitotic Cells (%) [5]: 69%
Population Normal (%) [5]: 95%
Population Pyknosed Nuclei (%) [5]: 10%
Population Tubulin-Different-Phenotype (%) [5]: 23%
Total Cell Count [5]: 601
Population Apoptotic (%) [6]: 38%
Population Fragmented Nuclei (%) [6]: 5%
Population Healthy Nuclei (%) [6]: 82%
Population Hoechst High Intensity Objects (%) [6]: 6%
Population Membrane Permeable-Phenotype (%) [6]: 0%
Population Mitochondria Different-Phenotype (%) [6]: 53%
Population Mitotic Cells (%) [6]: 61%
Population Normal (%) [6]: 93%
Population Pyknosed Nuclei (%) [6]: 12%
Population Tubulin-Different-Phenotype (%) [6]: 22%
Total Cell Count [6]: 387
Population Apoptotic (%) [7]: 45%
Population Fragmented Nuclei (%) [7]: 10%
Population Healthy Nuclei (%) [7]: 71%
Population Hoechst High Intensity Objects (%) [7]: 7%
Population Membrane Permeable-Phenotype (%) [7]: 0%
Population Mitochondria Different-Phenotype (%) [7]: 74%
Population Mitotic Cells (%) [7]: 54%
Population Normal (%) [7]: 92%
Population Pyknosed Nuclei (%) [7]: 17%
Population Tubulin-Different-Phenotype (%) [7]: 69%
Total Cell Count [7]: 454
Population Apoptotic (%) [8]: 60%
Population Fragmented Nuclei (%) [8]: 12%
Population Healthy Nuclei (%) [8]: 68%
Population Hoechst High Intensity Objects (%) [8]: 21%
Population Mitochondria Different-Phenotype (%) [8]: 80%
Population Mitotic Cells (%) [8]: 40%
Population Normal (%) [8]: 78%
Population Pyknosed Nuclei (%) [8]: 19%
Population Tubulin-Different-Phenotype (%) [8]: 58%
Total Cell Count [8]: 400
Population Apoptotic (%) [9]: 31%
Population Fragmented Nuclei (%) [9]: 12%
Population Healthy Nuclei (%) [9]: 78%
Population Hoechst High Intensity Objects (%) [9]: 4%
Population Membrane Permeable-Phenotype (%) [9]: 1%
Population Mitochondria Different-Phenotype (%) [9]: 22%
Population Mitotic Cells (%) [9]: 68%
Population Normal (%) [9]: 95%
Population Pyknosed Nuclei (%) [9]: 9%
Population Tubulin-Different-Phenotype (%) [9]: 16%
Total Cell Count [9]: 928
Population Apoptotic (%) [10]: 40%
Population Fragmented Nuclei (%) [10]: 10%
Population Healthy Nuclei (%) [10]: 82%
Population Hoechst High Intensity Objects (%) [10]: 3%
Population Mitochondria Different-Phenotype (%) [10]: 29%
Population Mitotic Cells (%) [10]: 60%
Population Normal (%) [10]: 96%
Population Pyknosed Nuclei (%) [10]: 6%
Total Cell Count [10]: 603
Population Apoptotic (%) [11]: 47%
Population Fragmented Nuclei (%) [11]: 12%
Population Healthy Nuclei (%) [11]: 73%
Population Hoechst High Intensity Objects (%) [11]: 16%
Population Membrane Permeable-Phenotype (%) [11]: 0%
Population Mitochondria Different-Phenotype (%) [11]: 74%
Population Mitotic Cells (%) [11]: 52%
Population Normal (%) [11]: 83%
Population Pyknosed Nuclei (%) [11]: 13%
Population Tubulin-Different-Phenotype (%) [11]: 55%
Total Cell Count [11]: 538
Population Apoptotic (%) [12]: 60%
Population Healthy Nuclei (%) [12]: 70%
Population Hoechst High Intensity Objects (%) [12]: 21%
Population Mitochondria Different-Phenotype (%) [12]: 76%
Population Mitotic Cells (%) [12]: 39%
Population Normal (%) [12]: 78%
Population Pyknosed Nuclei (%) [12]: 17%
Population Tubulin-Different-Phenotype (%) [12]: 52%
Total Cell Count [12]: 417
